Experimental data from ChEMBL document CHEMBL3085755, “Synthesis of 3-spiromorpholinone androsterone derivatives as inhibitors of 17β-hydroxysteroid dehydrogenase type 3” (Bioorg Med Chem Lett, 2013).

Assays:
[1] = biological target: T1, 17-beta-hydroxysteroid dehydrogenase type 3 (Rattus norvegicus) (UniProt O54939); assay: Inhibition of 17beta-HSD3 in rat testes microsomal fraction using [14C]-4-androstene-3,17-dione as substrate assessed as testosterone formation at 1 uM after 2 hrs by thin layer chromatography; assay type: microsomes; conditions: Testis
T1 sequence (whole entry): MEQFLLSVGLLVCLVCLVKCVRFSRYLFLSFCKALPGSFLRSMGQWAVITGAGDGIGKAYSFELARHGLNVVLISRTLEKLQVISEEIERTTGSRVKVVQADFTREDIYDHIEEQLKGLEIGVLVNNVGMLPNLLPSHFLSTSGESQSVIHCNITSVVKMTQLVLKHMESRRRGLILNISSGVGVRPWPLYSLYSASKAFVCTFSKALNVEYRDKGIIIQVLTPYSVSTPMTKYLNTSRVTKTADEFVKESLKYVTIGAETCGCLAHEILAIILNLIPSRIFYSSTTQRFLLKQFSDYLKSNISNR
Summary of the method: (§1)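 Rat testis microsomes supplying 17β-HSD3, converting [14C]-4-androstene-3,17-dione (50 nM) into testosterone. Inhibition of this transformation is measured at a fixed inhibitor concentration and expressed as mean ± SD of triplicate.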

[2] = biological target: T2, 17-beta-hydroxysteroid dehydrogenase type 3 (Rattus norvegicus, UniProt O54939); assay: Inhibition of 17beta-HSD3 in rat testes microsomal fraction using [14C]-4-androstene-3,17-dione as substrate assessed as testosterone formation after 2 hrs by thin layer chromatography
T2 sequence (O54939 whole entry): T1 sequence (whole entry)
Summary of the method: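 Rat testis microsomal fraction as 17β-HSD3 source, converting [14C]-Δ4-dione (50 nM) to [14C]-testosterone. Activity is plotted against log inhibitor concentration. IC50 is fitted from the inhibition curves. Values are mean ± SD of triplicates.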

[3] = biological target: T1, 17-beta-hydroxysteroid dehydrogenase type 3 (Rattus norvegicus); assay: Inhibition of 17beta-HSD3 in rat testes microsomal fraction using [14C]-4-androstene-3,17-dione as substrate assessed as testosterone formation at 0.1 uM after 2 hrs by thin layer chromatography; assay type: microsomes; conditions: Testis; summary of the method: as §1

SMILES | inhibition [1] [%] | IC50 [2] [nM] | inhibition [3] [%]
C[C@]12CC[C@@]3(C[C@@H]1CC[C@@H]1[C@@H]2CC[C@]2(C)C(=O)CC[C@@H]12)CN(Cc1ccccc1)[C@@H](Cc1ccccc1)C(=O)O3 | 90.4 | 58 | 58.2
O=C1OC2(CCCCC2)CN(Cc2ccccc2)[C@H]1Cc1ccccc1 | 24.3 | – | 24.2
C[C@]12CC[C@]3(CN[C@H](Cc4ccccc4)C(=O)O3)C[C@@H]1CC[C@@H]1[C@@H]2CC[C@]2(C)C(=O)CC[C@@H]12 | 63.2 | – | 18.5
CC1CN(S(=O)(=O)c2ccccc2C(F)(F)F)C(C)CN1C[C@@]1(O)CC[C@@]2(C)[C@@H](CC[C@@H]3[C@@H]2CC[C@]2(C)C(=O)CC[C@@H]32)C1 (stereo partly specified) | – | 14 | 47.3
O=C1OC2(CCCCC2)CN[C@H]1Cc1ccccc1 | 19.5 | – | 6.2
C[C@]12CC[C@@]3(C[C@@H]1CC[C@@H]1[C@@H]2CC[C@]2(C)C(=O)CC[C@@H]12)CN(Cc1ccccc1)[C@H](Cc1ccccc1)C(=O)O3 | 87.3 | – | 25.6
C[C@]12CC[C@]3(CN[C@@H](Cc4ccccc4)C(=O)O3)C[C@@H]1CC[C@@H]1[C@@H]2CC[C@]2(C)C(=O)CC[C@@H]12 | 92 | 22 | 48.8
